Test results reported in ChEMBL document CHEMBL3774327, “Design, synthesis, and analysis of antagonists of GPR55: Piperidine-substituted 1,3,4-oxadiazol-2-ones” (Bioorg Med Chem Lett, 2016).
pIC50: −log10 of the molar value.

tested on: not listed separately; experiment: Antagonist activity at HA-epitope tagged GRP55E expressed with GFP-tagged beta-arr2 in human U2OS cells assessed as LPI-stimulated redistribution of beta-arr2 preincubated for 15 mins by beta-arrestin translocation assay; format: cell-based; conditions: not given

pIC50 | Compound
6.66 | Cc1cc(C)c2nc(-c3ccccn3)cc(C(=O)Nc3ccc(S(=O)(=O)Nc4onc(C)c4C)cc3)c2c1
5.96 | Cc1ccc(C2(C(=O)N3CCC(n4nc(-c5ccccc5)oc4=O)CC3)CC2)cc1
6.15 | Cc1nc(N2CCN(C(=O)c3ccco3)CC2)c2c3c(sc2n1)CCCC3

target: G-protein coupled receptor 55 (Homo sapiens, UniProt Q9Y2T6); experiment: Antagonist activity at beta-galactosidase fragment-fused GRP55 (unknown origin) over-expressed with N-terminal deletion beta-galactosidase mutant-tagged beta-arr2 in […] cells assessed as inhibition of LPI induced beta-arrestin activity preincubated for 30 mins by PathHunter chemiluminescent complementation assay; format: cell-based; conditions: cho-k1
Sequence (Q9Y2T6 whole entry, looked up, stated change not applied, the tested form may be a part): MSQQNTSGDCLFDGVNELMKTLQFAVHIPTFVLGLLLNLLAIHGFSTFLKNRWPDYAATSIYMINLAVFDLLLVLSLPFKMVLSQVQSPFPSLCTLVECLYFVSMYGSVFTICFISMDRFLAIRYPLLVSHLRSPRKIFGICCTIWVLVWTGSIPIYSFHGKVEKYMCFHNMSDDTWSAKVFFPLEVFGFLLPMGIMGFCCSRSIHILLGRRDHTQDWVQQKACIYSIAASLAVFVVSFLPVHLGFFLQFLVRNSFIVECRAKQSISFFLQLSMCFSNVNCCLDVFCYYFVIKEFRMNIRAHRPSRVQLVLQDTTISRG
In short: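 Inhibition of LPI-induced β-arrestin activity was quantitated by chemiluminescence. Concentration-response curves were run in triplicate against 6 μM LPI, and IC50 was derived with 95% confidence intervals.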

IC50 | Compound
ND(Insoluble) | COc1ccc(C2(C(=O)N3CCC(n4nc(-c5ccccc5)oc4=O)CC3)CC2)cc1
ND(Insoluble) | COc1ccc(-c2nn(C3CCN(C(=O)C4(c5ccc(OC)cc5)CC4)CC3)c(=O)o2)cc1
ND(Insoluble) | O=C(N1CCC(n2nc(-c3ccc(C(F)(F)F)cc3)oc2=O)CC1)C1(c2ccccc2)CC1

same assay, conditions: cho-k1; read-out: IC50

Compound | pIC50
O=C(N1CCC(n2nc(-c3ccccc3)oc2=O)CC1)C1(c2ccc(Cl)cc2)CC1 | 6.19
O=C(N1CCC(n2nc(-c3ccccc3)oc2=O)CC1)C1(c2ccc(Cl)cc2Cl)CC1 | 5.60
COc1ccc(C2(C(=O)N3CCC(n4nc(-c5ccc(C(F)(F)F)cc5)oc4=O)CC3)CC2)cc1 | 5.74
Cc1ccc(C2(C(=O)N3CCC(n4nc(-c5ccccc5)oc4=O)CC3)CC2(C)C)cc1 (racemic) | 6.11

The next lines start with the values.

pIC50 | Compound
4.92 | O=C(N1CCC(n2nc(-c3ccccc3)oc2=O)CC1)C1(c2ccccc2)CC1
6.38 | O=C(N1CCC(n2nc(-c3cccnc3)oc2=O)CC1)C1(c2ccccc2)CC1
5.15 | COc1ccc(-c2nn(C3CCN(C(=O)C4(c5ccccc5)CC4)CC3)c(=O)o2)cc1

tested on: not listed separately; experiment: Antagonist activity at GRP55E (unknown origin) over-expressed with GFP-tagged beta-arr2 in human U2OS cells assessed as inhibition of LPI induced beta-arrestin recruitment preincubated for 30 mins by beta-arrestin recruitment assay; format: cell-based; conditions: not given

Compound | pIC50
O=C(N1CCC(n2nc(-c3cccc(C(F)(F)F)c3)oc2=O)CC1)C1(c2ccccc2)CC1 | < 4.82
O=C(N1CCC(n2nc(-c3ccco3)oc2=O)CC1)C1(c2ccccc2)CC1 | < 4.82

Continued, values first:

pIC50 | Compound
< 4.82 | O=C(N1CCC(n2nc(-c3cccs3)oc2=O)CC1)C1(c2ccccc2)CC1
< 4.82 | O=C(c1cccc2ccccc12)N1CCC(n2nc(-c3ccccc3)oc2=O)CC1
